Assay results collected from several papers.
Each line is one published result; the experiments were not run side by side.
Target: Mitogen-activated protein kinase kinase kinase 15 (MAP3K15, Homo sapiens, UniProt Q6ZN16)
Sequence (Q6ZN16 1-1313, as in one of the studies): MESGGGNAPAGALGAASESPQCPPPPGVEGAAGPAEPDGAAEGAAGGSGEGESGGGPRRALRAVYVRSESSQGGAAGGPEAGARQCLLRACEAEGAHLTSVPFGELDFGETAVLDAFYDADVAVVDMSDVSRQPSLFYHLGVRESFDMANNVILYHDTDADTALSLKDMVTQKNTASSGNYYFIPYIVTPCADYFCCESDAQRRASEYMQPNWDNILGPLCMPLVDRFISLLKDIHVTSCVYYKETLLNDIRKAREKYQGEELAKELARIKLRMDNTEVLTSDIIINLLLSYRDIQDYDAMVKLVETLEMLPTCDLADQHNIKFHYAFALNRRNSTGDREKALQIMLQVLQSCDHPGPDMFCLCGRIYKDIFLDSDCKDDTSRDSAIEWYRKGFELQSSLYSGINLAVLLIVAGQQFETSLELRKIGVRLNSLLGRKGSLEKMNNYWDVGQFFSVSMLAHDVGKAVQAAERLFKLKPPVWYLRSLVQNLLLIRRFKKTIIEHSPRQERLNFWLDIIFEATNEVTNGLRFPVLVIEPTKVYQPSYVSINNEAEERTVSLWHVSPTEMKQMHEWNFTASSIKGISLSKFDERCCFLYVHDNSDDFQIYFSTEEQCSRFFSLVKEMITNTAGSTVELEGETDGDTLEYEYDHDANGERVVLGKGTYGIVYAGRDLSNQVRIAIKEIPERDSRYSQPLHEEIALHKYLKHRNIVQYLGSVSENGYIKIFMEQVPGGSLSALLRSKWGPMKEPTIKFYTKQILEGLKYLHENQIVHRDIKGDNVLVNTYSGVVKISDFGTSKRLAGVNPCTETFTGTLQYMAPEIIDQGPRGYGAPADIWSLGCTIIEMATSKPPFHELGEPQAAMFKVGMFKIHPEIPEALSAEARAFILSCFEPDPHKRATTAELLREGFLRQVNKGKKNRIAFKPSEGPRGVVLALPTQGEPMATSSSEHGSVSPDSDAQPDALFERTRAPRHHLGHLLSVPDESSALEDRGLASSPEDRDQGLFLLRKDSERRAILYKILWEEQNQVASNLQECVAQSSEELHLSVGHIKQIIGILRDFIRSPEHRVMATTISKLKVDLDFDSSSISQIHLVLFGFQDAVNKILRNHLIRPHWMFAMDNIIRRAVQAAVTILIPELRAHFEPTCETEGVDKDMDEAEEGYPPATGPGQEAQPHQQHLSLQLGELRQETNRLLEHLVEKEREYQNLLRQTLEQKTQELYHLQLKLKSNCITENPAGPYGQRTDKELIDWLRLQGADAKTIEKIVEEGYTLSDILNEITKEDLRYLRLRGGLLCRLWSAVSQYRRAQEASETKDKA

`COc1ncc2cc3ccccc3nc2c1C#N` gave a remaining binding of 95% (cell-free assay, competition with immobilised ligand; 5 µM).
`N[C@H]1CCN(c2nccc(-c3cnn4ncccc34)n2)C1` has a remaining binding of 83% (binding; 1 µM).
For `O=c1nc(-c2ccccn2)sc2ccccc12`, the remaining binding was 100% (binding, competition with immobilised ligand; 1 µM).
`Nc1ncc2c(n1)-c1c([nH]c3ccc(C#CC4CC4)cc13)CCCC2` has a remaining binding of 73% (binding, competition with immobilised ligand; 1 µM).
The remaining binding of `COc1cnc(Nc2cccc(S(N)(=O)=O)c2)nc1N1CCN(c2ccccc2)C(=O)C1` is reported as 69% (binding, competition with immobilised ligand; 1 µM).
For `O=C(c1ccc(Nc2nccc(-c3cc4ccccc4s3)n2)cc1)N1CCC(N2CCCC2)CC1`, the remaining binding was 96% (binding, competition with immobilised ligand; 1 µM).
For `CNC(=O)[C@@H]1CC[C@@H](n2c(-c3ccc4cnccc4c3)nc3ccc(C(=O)NCc4cccc(C(N)=O)c4)cc32)C1`, the remaining binding was 99% (binding, competition with immobilised ligand; 1 µM).
With `C=CC(=O)N1CCC(C(=O)NCC(=O)N2CCN(c3nc(-c4cnc(N)nc4C(F)F)nc(N4CCOCC4)n3)CC2)CC1` the remaining binding was 100% (binding, competition with immobilised ligand; 1 µM).
`Cn1nc(C(F)(F)F)cc1-c1cnc(N2CCc3cc(S(=O)(=O)Nc4c(F)cc(Cl)cc4F)cc(N4CCCC4=O)c32)nc1` has a remaining binding of 81% (cell-free assay, competition with immobilised ligand; 1 µM).
The remaining binding of `Cc1cnn2ncc(-c3ccnc(N(C)C)n3)c2c1` is reported as 100% (binding; 1 µM).
The remaining binding of `CCCOc1ccc([C@@H]2[C@@H](C(=O)O)[C@H](c3ccc4c(c3)OCO4)CN2CC(=O)Nc2c(CC)cccc2CC)cc1` is reported as 99% (cell-free assay, competition with immobilised ligand; 1 µM).
`O=C(Nc1c[nH]nc1C(=O)NC1CCNCC1)c1cc(F)cc(F)c1` gave a remaining binding of 100% (binding, competition with immobilised ligand; 1 µM).
With `O=C(c1ccc(Nc2ncc(Cl)c(-c3ccc(Cl)s3)n2)cc1)N1CCC(N2CCCC2)CC1` the remaining binding was 52% (binding, competition with immobilised ligand; 1 µM).
The remaining binding of `c1cnn2ncc(-c3ccnc(N4CCC45COC5)n3)c2c1` is reported as 68% (binding; 1 µM).
With `Cc1cnc(Nc2ccc(C(=O)N3CCC(N4CCCC4)CC3)cc2)nc1-c1cc2ccccc2s1` the remaining binding was 38% (binding, competition with immobilised ligand; 1 µM).
For `COc1ccnn2ncc(-c3ccnc(N(C)C)n3)c12`, the remaining binding was 100% (binding; 1 µM).
For `CN(C)C(=O)Cn1cc(-c2nc([C@@](C)(c3ccc(-c4cnc(N)nc4)cc3)C3CC3)no2)cn1`, the remaining binding was 99% (cell-free assay, competition with immobilised ligand; 1 µM).
`CN(c1nccc(-c2cnn3ncccc23)n1)C1CC1` gave a remaining binding of 100% (binding; 1 µM).
For `C[C@@]1(Cc2ccc(C#N)cc2)C(=O)N(c2cc(Cl)cc(Cl)c2)c2ncc(C(=O)NC3(c4nc(C5CCC5)no4)CC3)n21`, the remaining binding was 81% (cell-free assay, competition with immobilised ligand; 1 µM).
With `CC1CCCN1c1nccc(-c2cnn3ncccc23)n1` (stereo not drawn) the remaining binding was 100% (binding; 1 µM).
With `O=C(O)c1cc(-c2ccc(C3CCNCC3)cc2)c2ccc(-c3ccc(C(F)(F)F)cc3)cc2c1` the remaining binding was 99% (cell-free assay, competition with immobilised ligand; 1 µM).
